Experimental data as given in PubChem BioAssay AID1027 (Sanford-Burnham Center for Chemical Genomics, 2008).
Hit rate of the full screen: of about 200,000 compounds, fewer than 10 were called active.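 How the source made its calls: active means luciferase activation factor, scaled between plate controls, of at least 2 with compound at 10 µM; inactive means the rest.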 Only a sample is shown.

target: Luciferin 4-monooxygenase (Photinus pyralis) (UniProt P08659); assay: FLuc activators, initial screening, artefact control for FLuc-dependent activation tests, biochemical, ATPlite luminescence (AID 1027); conditions: ATPlite luciferase biochemical, 10 min, at 10 µM, stronger effect = higher value, 0 = ATP-free wells, 1 = DMSO control
Summary of the method: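 System: luciferase plus luciferin reagent, cell-free; medium: PBS as buffer for the ATP substrate; dosing: test compounds dosed from 2 mM stocks in 100% DMSO; timing: 10 min post-reagent at room temperature; measured by: luminescence measurement of luciferase light output; evaluation: luciferase activation, seen as luminescence increase over controls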

Sequence of Luciferin 4-monooxygenase (Photinus pyralis) (P08659 whole entry, looked up): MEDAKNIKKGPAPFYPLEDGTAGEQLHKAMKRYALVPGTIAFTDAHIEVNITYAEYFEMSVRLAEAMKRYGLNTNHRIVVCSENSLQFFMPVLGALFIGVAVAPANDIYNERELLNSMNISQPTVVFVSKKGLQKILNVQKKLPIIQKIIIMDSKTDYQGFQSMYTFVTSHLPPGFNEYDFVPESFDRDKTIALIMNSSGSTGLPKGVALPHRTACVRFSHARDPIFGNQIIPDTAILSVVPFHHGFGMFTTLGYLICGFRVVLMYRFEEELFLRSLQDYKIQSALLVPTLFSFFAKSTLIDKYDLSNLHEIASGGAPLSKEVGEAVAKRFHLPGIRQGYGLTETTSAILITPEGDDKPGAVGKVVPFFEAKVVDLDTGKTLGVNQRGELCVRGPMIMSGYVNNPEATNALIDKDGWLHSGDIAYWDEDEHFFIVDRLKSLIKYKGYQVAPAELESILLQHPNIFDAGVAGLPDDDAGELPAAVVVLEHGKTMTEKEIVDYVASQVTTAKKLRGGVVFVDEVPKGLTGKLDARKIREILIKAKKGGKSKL

Activation factor, inactive:
CCn1c(-c2ccncc2)n[nH]c1=S 1
O=C(COC(=O)c1cccc(Br)c1)Nc1cccc2c1C(=O)c1ccccc1C2=O 1
O=c1[nH]n2c(-c3ccccc3)nc(O)c2c2ccccc12 1
N/C(Cc1ccc([N+](=O)[O-])cc1)=N\OC(=O)C1CCCCC1 1
Cc1c(-c2cccc(Cl)c2)nc2ccccc2c1C(=O)OCC(=O)N(C)C1CCS(=O)(=O)C1 (configuration not stated) 1
COCCCNCCOCCOc1ccc(Cl)cc1Br 1
CC(=O)Nc1ccc(SCC(=O)Nc2ccccc2Oc2ccccc2)cc1 1
Cc1cc(Oc2ccc(Cl)cc2)nc(SCC(=O)c2ccccc2)n1 1
C/C(=N\Nc1ccc([N+](=O)[O-])cc1)c1ccc(-n2nncc2C(C)(C)C)cc1 1
Cc1cccc(C)c1NC(=O)CNC(=O)Cc1ccc(Br)cc1 1.1
Cc1ccc(C(=O)C(=S)N2CCOCC2)cc1 1.1
Cc1ccc(N(CCC(=O)O)S(=O)(=O)c2cccc(C(F)(F)F)c2)cc1 1
Cc1ccc(NN=Nc2nc3c([nH]2)c(=O)n(C)c(=O)n3C)cc1 1
O=C(N/N=C/c1ccc(Cl)cc1)c1nc2ccc([N+](=O)[O-])cc2c(=O)[nH]1 1
CC(=O)Nc1ccc(NC(=O)CSc2nnc(COc3ccccc3C)n2CC2CCCO2)cc1 (configuration not stated) 1
Fc1cc(Br)ccc1NC(=S)Nc1cccnc1 1.1
O=c1cc(CN2CCN(S(=O)(=O)/C=C/c3ccccc3)CC2)c2ccc(O)cc2o1 1
CC1(C)CN(c2ccc(-c3ccnc4ncnn34)cc2)C1=O 1
CN(C)CCOc1ccc(Cl)cc1C(C)(C)C 1.1
CCNC(=S)N1CCN(c2ncccn2)CC1 1
CCc1nnc(NS(=O)(=O)c2ccc(NC(=S)NC(=O)/C=C/c3cccs3)cc2)s1 1
COC(=O)C[n+]1cccc2ccccc21 1
Cc1cccc(N2CCN(C(=O)c3cccc(S(=O)(=O)N4CCc5ccccc5C4)c3)CC2C)c1 (configuration not stated) 1.1
CC(=O)NC(Cc1ccc(F)c(F)c1)C(=O)NC1CCN(C(=O)c2ccc(C)cc2)CC1 (configuration not stated) 1.1
CCCCN(CC)C(=O)c1ccccc1Oc1ccccc1 1
Cc1ccccc1C1CC(c2cccs2)=NN1S(C)(=O)=O (configuration not stated) 1.1
CCn1nc(C)cc1C(=O)N1CCCC(C(=O)c2cccc(OC)c2)C1 (configuration not stated) 0.9
C=C(C)c1cccc(C(C)(C)NC(=O)NCCN(CC)CC)c1 1
Clc1ccc(-c2csc(-c3ccncc3)n2)cc1 0.9
COCCNC(=S)Nc1cc(S(=O)(=O)N2CCOCC2)ccc1N1CCCCC1 1
CC(C)OCCCNC(=O)c1ccc(C2SCC(=O)N2Cc2ccco2)cc1 (configuration not stated) 1
COc1cccc(-n2c(=S)[nH]c3c(oc4ccccc43)c2=O)c1 1
CCc1cc(CNC(=O)CC2C(=O)NCCN2CC2CCCCC2)on1 (configuration not stated) 1.1
CCCCOC(=O)c1ccc(NC(c2ccc(C)cc2)P(=O)(OC)OC)cc1 (configuration not stated) 1
CC1=C(C(=O)Nc2cc(C)ccn2)C(c2cnn(C)c2)C2=C(CC(c3ccccc3)CC2=O)N1 (configuration not stated) 1.1
COc1cc(NC(=O)CSc2nnc3ccc(-c4ccncc4)nn23)cc(OC)c1 1
COc1ccc(CN2CCNC(=O)C2CC(=O)N(C)Cc2ccccn2)cc1OC (configuration not stated) 1
Cc1cc(C(=O)N/N=C\C(Br)=C\c2ccccc2)c(C)o1 0.8
O=C(Cn1nnc2ccccc2c1=O)NCc1ccc(Cl)cc1 1
O=C1CCCN1CCCNC(=S)Nc1ccc(F)c(Cl)c1 1
Cc1c(CN2CCCC(C(=O)c3cccc(Cl)c3)C2)c(=O)n(-c2ccccc2)n1C (configuration not stated) 1
Cc1ccc(-c2csc(NC(=O)Cn3[nH]c(=O)c4ccccc4c3=O)n2)cc1 1
CC[n+]1c(C)n(-c2ccccc2)c2ccc(NC(C)=O)cc21 1
O=S(=O)(c1ccccc1)c1nc(-c2ccccc2F)oc1NCc1cccnc1 1.1
C/C(=N\NC(=S)NCc1ccccc1)c1ccc(Cl)cc1 1
CCCc1cc(-c2nc(-c3ccc(C)cc3)cs2)ccn1 1
CSCC[C@H](NC(=O)OC(C)(C)C)C(=O)N/N=C/c1cc2ccc(C)cc2nc1Cl 1.1
CCOC(=O)c1[nH]c2c(c1-c1ccccc1)C(=O)CC(c1ccc(Cl)cc1)C2 (configuration not stated) 1
Cc1ccc(-n2ncc3c(=O)n(-c4ccc(C)c(C)c4)c(-c4ccco4)nc32)cc1 1
COc1cc(NC(=O)COC(=O)CSc2ccc3ccccc3c2)c(C)cc1[N+](=O)[O-] 1.1
CNC(=O)c1[nH]cnc1C(=O)N[C@@H](CC(C)C)C(=O)OCc1ccccc1 1.1
CCN(CCCNC(=O)CCn1c(=O)[nH]c2ccsc2c1=O)c1ccccc1 1
CCc1ccc(C2C(C#N)=C(N)N(N(C)C)C3=C2C(=O)CCC3)s1 (configuration not stated) 1
O=C(CCCNS(=O)(=O)c1cccc2nsnc12)NCCN1CCN(c2ccccc2F)CC1 1.1
Cc1ccc(NC(=O)CSc2nc(CSc3ccc(C)cc3)cc(=O)[nH]2)cc1 0.9
Cc1cccc(N2CCN(C(=O)c3cnn4c(C(F)F)cc(-c5ccccc5)nc34)CC2)c1C 1
Cc1ccc(NC(=O)CN2CCCCC2)c2c1CC(C)(C)O2 1
CC[C@H](C)[C@@H](C(=O)N1CCNCC1)n1cc([C@@H](N)Cc2ccc(O)cc2)nn1 1.1
CCN(CC)CCNc1nc(-c2ccc(OC(F)F)cc2)c(C)s1 1
CNC(=O)/C(C#N)=C/c1c(F)cccc1Cl 1
Clc1ccc(-c2cc(C3CCNCC3)[nH]n2)c(Cl)c1 1
COc1ccc(C2=NN(c3nc4ccccc4s3)C(=O)C2)cc1 0.4
